The text below walks through data of paper PMC3095849 (Bioorganic & medicinal chemistry, 2011).

SMILES strings stand for the structures. Counter-ions that a name gives are not always drawn. Like-named read-outs stand apart in the source and are kept apart here.

The target in experiment [1] is T1, human κ opioid receptor (Homo sapiens, UniProt P41145). To be noted: cited from earlier work.
Experiment [2] deals with T1, human κ opioid receptor. In words: Opioid binding, [3H]U69,593, CHO membranes. The following applies: ratio of Ki values μ/κ/δ.
For experiment [3], the target named is T1, human κ opioid receptor. In words: [35S]GTPγS binding assay, agonist properties, kappa. The class given is biochemical. In general terms: GTPγS is a poorly hydrolysed GTP analogue; its binding reports G protein activation.
The target of experiment [4] is T1, human κ opioid receptor. In words: [35S]GTPγS binding assay, inhibition of U50,488-stimulated binding, kappa. The class given is biochemical. To be noted: read-out: Kappa (Antagonist) IC50; binding stimulated by 100 nM U50,488. An outline of the steps: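 Antagonist mode: membranes from CHO cells stably expressing human κ receptor, with 12 concentrations of test compound and 0.08 nM [35S]GTPγS. Buffer: 50 mM Tris-HCl pH 7.4, 3 μM GDP, 3 mM MgCl2, 0.2 mM EGTA, 100 mM NaCl. Incubated 60 min at 30°C. Nonspecific binding: 10 μM GTPγS. Filtered and counted. IC50 and Imax calculated. Three experiments in triplicate, mean ± SEM.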

Experiment [5] addresses human μ opioid receptor (Homo sapiens, UniProt P35372). In words: [35S]GTPγS binding assay, agonist properties, mu. The class given is biochemical. Put shortly:
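CHO cells stably expressing human μ receptor, grown in DMEM with 10% FBS at 37°C, 5% CO2. Membranes incubated with 12 concentrations of test compound in 50 mM Tris-HCl pH 7.4, 3 μM GDP, 3 mM MgCl2, 0.2 mM EGTA, 100 mM NaCl, plus 0.08 nM [35S]GTPγS, 60 min, 30°C. Nonspecific: 10 μM GTPγS. Filtration, scintillation counting. EC50 and Emax calculated. Three experiments in triplicate.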

As a reminder, the IC50 is the concentration needed to halve the response being measured.

T1 sequence (P41145 whole entry): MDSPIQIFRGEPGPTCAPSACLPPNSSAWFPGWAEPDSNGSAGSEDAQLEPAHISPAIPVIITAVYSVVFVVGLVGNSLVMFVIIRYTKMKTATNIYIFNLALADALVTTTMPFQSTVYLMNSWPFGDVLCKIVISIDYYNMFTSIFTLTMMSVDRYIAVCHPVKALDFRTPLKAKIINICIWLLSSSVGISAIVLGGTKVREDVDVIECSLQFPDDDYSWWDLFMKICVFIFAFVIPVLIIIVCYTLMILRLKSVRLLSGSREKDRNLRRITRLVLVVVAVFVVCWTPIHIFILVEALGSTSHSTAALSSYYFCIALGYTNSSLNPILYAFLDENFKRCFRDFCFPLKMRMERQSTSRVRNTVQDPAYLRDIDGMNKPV
Chain of human μ opioid receptor (P35372 whole entry): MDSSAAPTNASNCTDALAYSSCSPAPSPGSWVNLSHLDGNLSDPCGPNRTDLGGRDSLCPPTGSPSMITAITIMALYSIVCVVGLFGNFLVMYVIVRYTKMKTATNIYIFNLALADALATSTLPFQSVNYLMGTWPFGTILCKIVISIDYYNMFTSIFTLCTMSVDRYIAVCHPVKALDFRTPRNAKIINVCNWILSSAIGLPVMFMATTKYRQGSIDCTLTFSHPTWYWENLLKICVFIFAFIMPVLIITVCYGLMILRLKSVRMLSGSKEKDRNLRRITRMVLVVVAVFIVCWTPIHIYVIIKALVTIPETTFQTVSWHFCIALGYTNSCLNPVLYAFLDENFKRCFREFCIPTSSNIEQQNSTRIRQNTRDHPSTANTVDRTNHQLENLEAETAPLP

As for `O=C(CCCCCCCCC(=O)Oc1ccc2c(c1)[C@@]13CCCC[C@H]1[C@@H](C2)N(CC1CCC1)CC3)Oc1ccc2c(c1)[C@@]13CCCC[C@H]1[C@@H](C2)N(CC1CCC1)CC3` [Compound 3], in experiment [1], the “Selectivity μ : κ : δ” value was 2/1/90.

Turning to `O=C(/C=C/C(=O)Oc1ccc2c(c1)[C@@]13CCCC[C@H]1[C@@H](C2)N(CC1CCC1)CC3)Oc1ccc2c(c1)[C@@]13CCCC[C@H]1[C@@H](C2)N(CC1CCC1)CC3` [Compound 4], the “Selectivity μ : κ : δ” value in experiment [1] is listed as 3/1/120.

With `CO[C@@]12CCCC[C@@]13CCN(CC1CCC1)[C@@H]2Cc1ccc(O)cc13` [Compound 8, (−)-14-methoxybutorphanol], in experiment [2], the “Selectivity μ : κ : δ” value was 1/1/58. Moreover, in experiment [3], the “Functional character at κ receptor (full/partial agonist)” value is on record as “partial κ agonists”.

Regarding `CO[C@@]12CCCC[C@@]13CCN(CC1CCC1)[C@@H]2Cc1ccc(OC(=O)CCCCCCCCC(=O)Oc2ccc4c(c2)[C@@]25CCCC[C@@]2(OC)[C@@H](C4)N(CC2CCC2)CC5)cc13` [Compound 9b, Bis((−)-14-methoxy-17-N-cyclobutylmethyl)morphinan-3-yl) decanedioate], the “Selectivity μ : κ : δ” value in experiment [2] is recorded as 1/1/50. Moreover, the “Functional character at κ receptor (full/partial agonist)” value in experiment [3] was “partial κ agonists”.

With `Nc1nc2cc3c(cc2s1)C[C@@H]1[C@@H]2CCCC[C@]32CCN1CC1CC1` [Compound 10, ATPM], the “Selectivity μ : κ : δ” value in experiment [1] is reported as 31/1/592.

In the case of `O=C(CCCCCCCCC(=O)Nc1nc2cc3c(cc2s1)C[C@@H]1[C@@H]2CCCC[C@]32CCN1CC1CC1)Nc1nc2cc3c(cc2s1)C[C@@H]1[C@@H]2CCCC[C@]32CCN1CC1CC1` [Compound 11, Bis((−)-3-aminothiazolo-N-cyclopropyl-methylmorphinan)sebacamide hydrochloride], the “Selectivity μ : κ : δ” value in experiment [2] is reported as 24/1/460. The “Functional character at κ receptor (full/partial agonist)” value in experiment [3] was “full κ agonists”. Further, the 50% inhibitory concentration (IC50) in experiment [4] was greater than 10 µM. Besides, the “Functional character at μ receptor (full/partial agonist)” value in experiment [5] was “partial μ agonists”.

In the case of `c1c2c(cc3sc(NCCCCCCCCCCNc4nc5cc6c(cc5s4)C[C@@H]4[C@@H]5CCCC[C@]65CCN4CC4CC4)nc13)C[C@@H]1[C@@H]3CCCC[C@]23CCN1CC1CC1` [Compound 12, (−)-3,3′-(decane-1,10-diaminothiazolo)bis(cyclopropylmethyl)morphinan hydrochloride], the “Selectivity μ : κ : δ” value in experiment [2] is listed as 9/1/140. In addition, in experiment [3], the “Functional character at κ receptor (full/partial agonist)” value is “full κ agonists”. Further, the IC50 in experiment [4] is greater than 10 µM. The “Functional character at μ receptor (full/partial agonist)” value in experiment [5] is “partial μ agonists”.

With `CO[C@@]12CCCC[C@@]13CCN(CC1CCC1)[C@@H]2Cc1ccc(OC(=O)CCCCCCCCC(=O)OCc2ccccc2)cc13` [Compound 13b, Benzyl (−)-14-methoxy-butorphanol-3-yl decanedioate], in experiment [2], the “Selectivity μ : κ : δ” value is recorded as 1/1/93. Moreover, in experiment [3], the “Functional character at κ receptor (full/partial agonist)” value was “partial κ agonists”.

On to `C=CCN1CC[C@]23c4c5ccc(OC(=O)CCCCCCCCC(=O)Oc6ccc7c(c6)[C@@]68CCCC[C@@]6(O)[C@@H](C7)N(CC6CCC6)CC8)c4O[C@H]2C(=O)CC[C@@]3(O)[C@H]1C5` [Compound 15a, (5α)-17-Allyl-14-hydroxy-6-oxo-4,5-epoxymorphinan-3-yl-17-((−)-N-cyclobutylmethyl-14-hydroxyl-mophinan-3-yl) decanedioate.], for which, in experiment [2], the “Selectivity μ : κ : δ” value is 3/1/130. Further, the “Functional character at κ receptor (full/partial agonist)” value in experiment [3] was “partial κ agonists”.

Regarding `O=C(CCCCCCCCC(=O)Oc1ccc2c(c1)[C@@]13CCCC[C@@]1(O)[C@@H](C2)N(CC1CCC1)CC3)Oc1ccc2c(c1)[C@@]13CCCC[C@H]1[C@@H](C2)N(CC1CCC1)CC3` [Compound 15b, ((−)-17-N-cyclobutylmethyl)morphinan-3-yl-((−)-14-hydroxyl-17-N-cyclobutylmethyl) morphinan-3-yl) decanedioate], in experiment [2], the “Selectivity μ : κ : δ” value is on record as 1/1/110. Besides, in experiment [3], the “Functional character at κ receptor (full/partial agonist)” value is “partial κ agonists”.

`C=CCN1CC[C@]23c4c5ccc(OC(=O)CCCCCCCCC(=O)Oc6ccc7c(c6)[C@@]68CCCC[C@@]6(OC)[C@@H](C7)N(CC6CCC6)CC8)c4O[C@H]2C(=O)CC[C@@]3(O)[C@H]1C5` [Compound 15c, (5α)-17-allyl-14-hydroxy-6-oxo-4,5-epoxymorphinan-3-yl-((−)-14-methoxyl-17-N-cyclobutylmethyl)morphinan-3-yl) decanedioate]: in experiment [2], the “Selectivity μ : κ : δ” value is recorded as 4/1/280. In addition, the “Functional character at κ receptor (full/partial agonist)” value in experiment [3] is reported as “partial κ agonists”.
